Results: PMC13645671 (Nature, 2026)

What was measured:
[1] = tested on: LPS-primed human THP-1 monocytic cells; test: Nigericin-induced pyroptosis, LDH release; assay type: cell-based; conditions: LPS-primed THP-1 cells, 25 µM compound
Outline: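 THP-1 cells in Opti-MEM with 0.1% FBS were primed for 4 h with 1 µg/ml ultrapure LPS (E. coli O111:B4). They were then stimulated for 2 h with 5 µM nigericin, with or without 25 µM test compound. LDH release was measured by CytoTox 96 and given as a percentage of maximal release by 0.1% Triton X-100.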

[2] = tested on: THP-1 cells expressing FKBP–caspase-4; test: B/B-induced FKBP–caspase-4 pyroptosis, LDH release; assay type: cell-based, human; conditions: FKBP–caspase-4 THP-1 cells, 50 nM B/B, 10 µM compound
Outline: (§1)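 Unprimed THP-1 cells stably expressing FKBP–caspase-4 or FKBP–caspase-11 were seeded in Opti-MEM with 0.1% FBS. Cells were dimerised with 50 nM B/B, with or without 10 µM test compound, for the indicated times. LDH in the medium was measured by CytoTox 96 and expressed as a percentage of maximal release by 0.1% Triton X-100.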

[3] = tested on: THP-1 cells expressing FKBP–caspase-11; test: B/B-induced FKBP–caspase-11 pyroptosis, LDH release; assay type: cell-based, human; conditions: FKBP–caspase-11 THP-1 cells, 50 nM B/B, 10 µM compound
Outline: as §1

Row | Structure (SMILES) | nigericin-induced cell lysis (LDH release), in words [1] | cell death induced by caspase-4, in words [2] | cell death induced by caspase-11, in words [3]
1 | C[C@H](NC(=O)C(=O)Nc1ccccc1C(C)(C)C)C(=O)N[C@@H](CC(=O)O)C(=O)COc1c(F)c(F)cc(F)c1F [Emricasan, N-[2-(1,1-dimethylethyl)phenyl]-2-oxoglycyl-N-[(1S)-1-(carboxymethyl)-2-oxo-3-(2,3,5,6-tetrafluorophenoxy)propyl]-L-alaninamide] | inhibited | inhibited | inhibited
2 | CC(C)(O)c1coc(S(=O)(=O)NC(=O)Nc2c3c(cc4c2CCC4)CCC3)c1 [MCC950] | inhibited |  | 
